Measured values: PubChem BioAssay
Unmarked numbers belong to inactive results.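 The calls were made as follows, unless noted: active = viability at or below 30% in both replicate assays; inconclusive = viability at or below 30% in just one of the two assays; inactive = the rest.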

Assay: reduced viability of SK-BR-3 breast cancer cells – cell-based, 24 h, human, pilot screen (AID 572;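 active = viability at or below 10% of carrier control in both of two separate runs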;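 also: compound exposure lasted between 18 and 24 h rather than exactly 24 h; 100% = carrier-treated control wells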)
Settings: SK-BR-3 viability, CellTiter-Glo luminescence, at 10 µM, active compounds read low

SMILES | viability
CCOc1ccc(N2CC(C(=O)Nc3ccccc3OC)CC2=O)cc1 (stereo not given) | 106%
O=C(Cn1ncc2c1-c1ccccc1OC2)N1CCN(c2ccccn2)CC1 | 91.5%
CC1CN(c2c3c(nc4ncnn24)CCCC3)CC(C)O1 (stereo not given) | 89.5%
CCOC(=O)C(CC)n1nc(C)n2c(cc3sccc32)c1=O (stereo not given) | 114%
CCOC(=O)CN(C(=O)c1ccccc1)c1ccccc1C | 93%
Cc1ccc(-n2ncc3c(N4CCCC(C)C4)ncnc32)c(C)c1 (stereo not given) | 104%
CCN1CCN(C(c2cccs2)C(C)NC(=O)c2ccccc2)CC1 (stereo not given) | 92%
CC1=C(C(=O)Nc2ccc(F)cc2)C(c2cccc(C)c2)n2nc(CCCO)nc2N1 (stereo not given) | 87.5%
Cc1ccc(-c2noc(CN3C(C)CCCC3C)n2)cc1 (stereo not given) | 93.5%
CC1CCN(C(=O)CSc2nnc(Cc3cc(=O)[nH]c(=O)[nH]3)n2-c2ccc(Cl)cc2)CC1 | 92.5%
Cc1ccccc1-c1nc(CN2CCC(C(=O)N3CCC(C(N)=O)CC3)CC2)c(C)o1 | 108%
COc1ccc(C(=O)c2ccc(OC)c(N)c2)cc1N | 119%
O=C(CC1(O)C(=O)Nc2ccccc21)c1ccc2c(c1)OCO2 (stereo not given) | 104%
CCOC(=O)c1[nH]c(C)c(C(=O)NC)c1C | 92%
CN(C1CCCCC1)S(=O)(=O)c1ccc(S(=O)(=O)N2CCN(CCC#N)CC2)cc1 | 89.5%
CC1CCCCC1NC(=O)Cn1ncc2ccccc21 (stereo not given) | 104%
CCOC(=O)Cn1c(CCC(=O)O)ccc1-c1ccc(F)cc1 | 99%
CCCc1cc(C(=O)Nc2ccc(C(C)=O)cc2)no1 | 80.5%
CCOC(=O)CN1C(=O)C(=O)c2cccc(C)c21 | 80%
CCOc1ccc(NC(=O)C(C)Sc2nnc(C)n2C)cc1 (stereo not given) | 92%

SMILES | viability
COc1cccc(CNC(=O)Cn2c(=O)oc3ccccc32)c1OC | 110%
Oc1c(C(c2ccccc2)N2CCc3ccccc3C2)sc2ncnn12 (stereo not given) | 87.5%
CCSc1nnc(N2C(=O)CC(c3ccsc3)C3=C2CC(C)(C)CC3=O)s1 (stereo not given) | 89%
Cc1ccnc2c(N3C(=O)C4C5C=CC(C5)C4(C)C3=O)cccc12 (stereo not given) | 98%
CCN(CC)C(=O)c1ccc(CS(=O)(=O)c2ccc(OC)cc2)o1 | 84.5%
CCCCCn1c(=O)[nH]c2cc(C(=O)NCCCN3CCCCC3)ccc2c1=O | 76%
CC(C)c1nccn1S(=O)(=O)c1cc(Cl)ccc1Cl | 104%
CCOC(=O)N1CCC(NC(=O)C2CCCN(C(=O)c3cc4sccc4n3C)C2)CC1 (stereo not given) | 113%
CCCCNC(=O)Cn1c(=O)n(C)c2ccccc21 | 105%
Cc1c(C#N)c2ccccc2n1CC(=O)N1CCc2ccccc2C1 | 102%
O=C(COc1ccc2ccccc2c1)N1CCCC1 | 101%
CCC(=O)N1CCN(c2nc(-c3ccccc3)c3c(c2C#N)CCCC3)CC1 | 105%
CC1(C)CC(=O)c2cnc(NC(=O)Cc3ccc(Cl)cc3)nc2C1 | 71.5%
CCOCCOc1nc2c(c(=O)n(C)c(=O)n2C)n1Cc1ccc(C)cc1 | 83%
CCN(C(=O)c1cc(Cl)ccc1OC)c1ccccc1 | 91.5%
Cc1cccc(-n2ncc3c(N(CCO)CCO)ncnc32)c1 | 97%
N#CCCN1CCN(S(=O)(=O)c2ccc(S(=O)(=O)NC3CCCCC3)cc2)CC1 | 103%
Cc1c(C)c2ccc(OC3CCCCC3=O)cc2oc1=O (stereo not given) | 100%
COc1ccc(-n2c(Cc3cccn3C)nnc2SCC(=O)Nc2ccc(Cl)cc2)cc1 | 99%
Cc1cc(C(N)=O)c2cc(Br)ccc2n1 | 95.5%

Assay: HUVEC growth inhibition – cell-based, human, primary screen (AID 575);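 also: 100% = median of untreated cell wells with 0.1% DMSO on each plate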
Settings: HUVEC proliferation, CellTiter-Glo luminescence, 72 h; at 10 µM; active compounds read low
In short: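 Test system – primary HUVEC, no more than 12 passages · Dosing – one dose, 10 µM final, 0.1% DMSO · Times – 72 h treatment at 37 °C · Measured by – ATP-based CellTiter-Glo luminescent read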

SMILES | viability
CCOc1ccc(N2CC(C(=O)Nc3ccccc3OC)CC2=O)cc1 (stereo not given) | 110%
O=C(Cn1ncc2c1-c1ccccc1OC2)N1CCN(c2ccccn2)CC1 | 101%
CC1CN(c2c3c(nc4ncnn24)CCCC3)CC(C)O1 (stereo not given) | 102%
CCOC(=O)C(CC)n1nc(C)n2c(cc3sccc32)c1=O (stereo not given) | 110%
CCOC(=O)CN(C(=O)c1ccccc1)c1ccccc1C | 104%
Cc1ccc(-n2ncc3c(N4CCCC(C)C4)ncnc32)c(C)c1 (stereo not given) | 60.2%
CCN1CCN(C(c2cccs2)C(C)NC(=O)c2ccccc2)CC1 (stereo not given) | 104%
CC1=C(C(=O)Nc2ccc(F)cc2)C(c2cccc(C)c2)n2nc(CCCO)nc2N1 (stereo not given) | 79%
Cc1ccc(-c2noc(CN3C(C)CCCC3C)n2)cc1 (stereo not given) | 114%
CC1CCN(C(=O)CSc2nnc(Cc3cc(=O)[nH]c(=O)[nH]3)n2-c2ccc(Cl)cc2)CC1 | 101%
Cc1ccccc1-c1nc(CN2CCC(C(=O)N3CCC(C(N)=O)CC3)CC2)c(C)o1 | 105%
COc1ccc(C(=O)c2ccc(OC)c(N)c2)cc1N | 49%
O=C(CC1(O)C(=O)Nc2ccccc21)c1ccc2c(c1)OCO2 (stereo not given) | 87.5%
CCOC(=O)c1[nH]c(C)c(C(=O)NC)c1C | 89.7%
CN(C1CCCCC1)S(=O)(=O)c1ccc(S(=O)(=O)N2CCN(CCC#N)CC2)cc1 | 98.5%
CC1CCCCC1NC(=O)Cn1ncc2ccccc21 (stereo not given) | 82.1%
CCOC(=O)Cn1c(CCC(=O)O)ccc1-c1ccc(F)cc1 | 106%
CCCc1cc(C(=O)Nc2ccc(C(C)=O)cc2)no1 | 77.7%
CCOC(=O)CN1C(=O)C(=O)c2cccc(C)c21 | 86.5%
CCOc1ccc(NC(=O)C(C)Sc2nnc(C)n2C)cc1 (stereo not given) | 97.6%

SMILES | viability
COc1cccc(CNC(=O)Cn2c(=O)oc3ccccc32)c1OC | 89.8%
Oc1c(C(c2ccccc2)N2CCc3ccccc3C2)sc2ncnn12 (stereo not given) | 74.4%
CCSc1nnc(N2C(=O)CC(c3ccsc3)C3=C2CC(C)(C)CC3=O)s1 (stereo not given) | 81.3%
Cc1ccnc2c(N3C(=O)C4C5C=CC(C5)C4(C)C3=O)cccc12 (stereo not given) | 105%
CCN(CC)C(=O)c1ccc(CS(=O)(=O)c2ccc(OC)cc2)o1 | 99.2%
CCCCCn1c(=O)[nH]c2cc(C(=O)NCCCN3CCCCC3)ccc2c1=O | 86.5%
CC(C)c1nccn1S(=O)(=O)c1cc(Cl)ccc1Cl | 92.2%
CCOC(=O)N1CCC(NC(=O)C2CCCN(C(=O)c3cc4sccc4n3C)C2)CC1 (stereo not given) | 82.2%
CCCCNC(=O)Cn1c(=O)n(C)c2ccccc21 | 84.4%
Cc1c(C#N)c2ccccc2n1CC(=O)N1CCc2ccccc2C1 | 93.5%
O=C(COc1ccc2ccccc2c1)N1CCCC1 | 85.3%
CCC(=O)N1CCN(c2nc(-c3ccccc3)c3c(c2C#N)CCCC3)CC1 | 97.2%
CC1(C)CC(=O)c2cnc(NC(=O)Cc3ccc(Cl)cc3)nc2C1 | 96.2%
CCOCCOc1nc2c(c(=O)n(C)c(=O)n2C)n1Cc1ccc(C)cc1 | 94.5%
CCN(C(=O)c1cc(Cl)ccc1OC)c1ccccc1 | 95.6%
Cc1cccc(-n2ncc3c(N(CCO)CCO)ncnc32)c1 | 78.7%
N#CCCN1CCN(S(=O)(=O)c2ccc(S(=O)(=O)NC3CCCCC3)cc2)CC1 | 98.9%
Cc1c(C)c2ccc(OC3CCCCC3=O)cc2oc1=O (stereo not given) | 82.6%
COc1ccc(-n2c(Cc3cccn3C)nnc2SCC(=O)Nc2ccc(Cl)cc2)cc1 | 46.6%
Cc1cc(C(N)=O)c2cc(Br)ccc2n1 | 109%
